# Reference: ChEMBL document CHEMBL1147379, “Antineoplastic agents, 256. Cell growth inhibitory isocarbostyrils from Hymenocallis” (1993)
# Legend:
# Assay type in all cases: functional
# CCRF-CEM = experiment: Growth inhibition of human CCRF-CEM cells
# How it was run: (§1)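 NCI 60-human-tumour-cell-line primary in vitro screen. Each compound was tested eight separate times across three concentration ranges with upper limits of 10⁻⁴, 10⁻⁵ and 10⁻⁶ M. Each range used five 10-fold dilutions. GI₅₀, TGI and LC₅₀ were calculated from the concentration-response curves for each cell line, and averaged mean-graph values were constructed from them.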
# HL-60 = experiment: Growth inhibition of human HL-60(TB) cells; how it was run: as §1
# K562 = experiment: Growth inhibition of human K562 cells; how it was run: as §1
# MOLT-4 = experiment: Growth inhibition of human MOLT4 cells; how it was run: as §1
# RPMI-8226 = experiment: Growth inhibition of human RPMI8226 cells; how it was run: as §1
# SR = experiment: Growth inhibition of human SR cells
# How it was run: (§2)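 NCI 60-human-tumour-line in vitro primary screen. Each compound tested eight separate times over three concentration ranges (upper limits 10⁻⁴, 10⁻⁵ and 10⁻⁶ M), each range as five 10-fold dilutions. GI₅₀ (also TGI and LC₅₀) derived from the concentration-response curves, reported as averaged values per cell line (negative log₁₀).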
# A549 = experiment: Growth inhibition of human A549 cells; how it was run: as §1
# EKVX = experiment: Growth inhibition of human EKVX cells; how it was run: as §1
# HOP-18 = experiment: Growth inhibition of human HOP18 cells; how it was run: as §1
# HOP-62 = experiment: Growth inhibition of human HOP62 cells; how it was run: as §1
# HOP-92 = experiment: Growth inhibition of human HOP92 cells; how it was run: as §1
# NCI-H226 = experiment: Growth inhibition of human NCI-H226 cells; how it was run: as §1
# NCI-H23 = experiment: Growth inhibition of human NCI-H23 cells; how it was run: as §1
# NCI-H322M = experiment: Growth inhibition of human NCI-H322M cells; how it was run: as §1
# NCI-H460 = experiment: Growth inhibition of human NCI-H460 cells; how it was run: as §1
# NCI-H522 = experiment: Growth inhibition of human NCI-H522 cells; how it was run: as §1
# [1] = Growth inhibition of human LXFL529 cells; how it was run: as §1
# DMS-114 = experiment: Growth inhibition of human DMS114 cells; how it was run: as §1
# DMS-273 = experiment: Growth inhibition of human DMS273 cells; how it was run: as §1
# COLO 205 = experiment: Growth inhibition of human COLO205 cells; how it was run: as §1
# DLD-1 = experiment: Growth inhibition of human DLD1 cells; how it was run: as §1
# HCC 2998 = experiment: Growth inhibition of human HCC2998 cells; how it was run: as §1
# HCT-116 = experiment: Growth inhibition of human HCT116 cells; how it was run: as §1
# HCT-15 = experiment: Growth inhibition of human HCT15 cells; how it was run: as §1
# HT-29 = experiment: Growth inhibition of human HT-29 cells; how it was run: as §1
# KM12 = experiment: Growth inhibition of human KM12 cells; how it was run: as §1
# KM-20L2 = experiment: Growth inhibition of human KM20L2 cells; how it was run: as §1
# SW-620 = experiment: Growth inhibition of human SW620 cells; how it was run: as §2
# SF-268 = experiment: Growth inhibition of human SF268 cells; how it was run: as §1
# SF-295 = experiment: Growth inhibition of human SF295 cells; how it was run: as §1
# [2] = read-out: pLC50 (the source's name) (converted)
compound,measurement,setting,value
O=C1N[C@H]2[C@H](O)[C@H](O)[C@@H](O)C[C@@H]2c2cc3c(cc21)OCO3,GI50,CCRF-CEM,34.7 nM
same,CC50,CCRF-CEM; [2],> 100000 nM
same,TGI,CCRF-CEM; read-out: pTGI (converted),525 nM
same,GI50,HL-60,32.4 nM
same,CC50,HL-60; [2],30200 nM
same,TGI,HL-60; read-out: pTGI (converted),191 nM
same,GI50,K562,46.8 nM
same,CC50,K562; [2],> 100000 nM
same,TGI,K562; read-out: pTGI (converted),1100 nM
same,GI50,MOLT-4,44.7 nM
same,CC50,MOLT-4; [2],> 100000 nM
same,TGI,MOLT-4; read-out: pTGI (converted),1910 nM
same,GI50,RPMI-8226,95.5 nM
same,CC50,RPMI-8226; [2],> 100000 nM
same,TGI,RPMI-8226; read-out: pTGI (converted),776 nM
same,GI50,SR,52.5 nM
same,CC50,SR; [2],56200 nM
same,TGI,SR; read-out: pTGI (converted),3240 nM
same,GI50,A549,100 nM
same,CC50,A549; [2],> 100000 nM
same,TGI,A549; read-out: pTGI (converted),1290 nM
same,GI50,EKVX,331 nM
same,CC50,EKVX; [2],81300 nM
same,TGI,EKVX; read-out: pTGI (converted),3720 nM
same,GI50,HOP-18,158 nM
same,CC50,HOP-18; [2],79400 nM
same,TGI,HOP-18; read-out: pTGI (converted),1700 nM
same,GI50,HOP-62,64.6 nM
same,CC50,HOP-62; [2],10000 nM
same,TGI,HOP-62; read-out: pTGI (converted),501 nM
same,GI50,HOP-92,75.9 nM
same,CC50,HOP-92; [2],> 100000 nM
same,TGI,HOP-92; read-out: pTGI (converted),741 nM
same,GI50,NCI-H226,151 nM
same,CC50,NCI-H226; [2],8710 nM
same,TGI,NCI-H226; read-out: pTGI (converted),759 nM
same,GI50,NCI-H23,53.7 nM
same,CC50,NCI-H23; [2],6460 nM
same,TGI,NCI-H23; read-out: pTGI (converted),363 nM
same,GI50,NCI-H322M,70.8 nM
same,CC50,NCI-H322M; [2],57500 nM
same,TGI,NCI-H322M; read-out: pTGI (converted),708 nM
same,GI50,NCI-H460,38.9 nM
same,CC50,NCI-H460; [2],52500 nM
same,TGI,NCI-H460; read-out: pTGI (converted),813 nM
same,GI50,NCI-H522,37.1 nM
same,CC50,NCI-H522; [2],3800 nM
same,TGI,NCI-H522; read-out: pTGI (converted),240 nM
same,GI50,[1]; LXFL 529,46.8 nM
same,CC50,"[1]; LXFL 529, read-out: pLC50 (the source's name) (converted)",26900 nM
same,TGI,"[1]; LXFL 529, read-out: pTGI (converted)",708 nM
same,GI50,DMS-114,50.1 nM
same,CC50,DMS-114; [2],14100 nM
same,TGI,DMS-114; read-out: pTGI (converted),513 nM
same,GI50,DMS-273,61.7 nM
same,CC50,DMS-273; [2],12000 nM
same,TGI,DMS-273; read-out: pTGI (converted),603 nM
same,GI50,COLO 205,53.7 nM
same,CC50,COLO 205; [2],457 nM
same,TGI,COLO 205; read-out: pTGI (converted),200 nM
same,GI50,DLD-1,43.6 nM
same,CC50,DLD-1; [2],> 100000 nM
same,TGI,DLD-1; read-out: pTGI (converted),832 nM
same,GI50,HCC 2998,77.6 nM
same,CC50,HCC 2998; [2],15800 nM
same,TGI,HCC 2998; read-out: pTGI (converted),813 nM
same,GI50,HCT-116,33.1 nM
same,CC50,HCT-116; [2],24000 nM
same,TGI,HCT-116; read-out: pTGI (converted),398 nM
same,GI50,HCT-15,85.1 nM
same,CC50,HCT-15; [2],85100 nM
same,TGI,HCT-15; read-out: pTGI (converted),1200 nM
same,GI50,HT-29,61.7 nM
same,CC50,HT-29; [2],> 100000 nM
same,TGI,HT-29; read-out: pTGI (converted),813 nM
same,GI50,KM12,46.8 nM
same,CC50,KM12; [2],24000 nM
same,TGI,KM12; read-out: pTGI (converted),912 nM
same,GI50,KM-20L2,51.3 nM
same,CC50,KM-20L2; [2],66100 nM
same,TGI,KM-20L2; read-out: pTGI (converted),912 nM
same,GI50,SW-620,64.6 nM
same,CC50,SW-620; [2],> 100000 nM
same,TGI,SW-620; read-out: pTGI (converted),2400 nM
same,GI50,SF-268,70.8 nM
same,CC50,SF-268; [2],63100 nM
same,TGI,SF-268; read-out: pTGI (converted),1510 nM
same,GI50,SF-295,141 nM
same,CC50,SF-295; [2],41700 nM
